Laboratory results taken from ChEMBL document CHEMBL4346661, “Design, synthesis and evaluation of novel diaryl-1,5-diazoles derivatives bearing morpholine as potent dual COX-2/5-LOX inhibitors and antitumor agents” (Eur J Med Chem, 2019).

Assays:
HeLa = assay: Antiproliferative activity against human HeLa cells incubated for 48 hrs by MTT assay; type: functional, cell-based
Method in brief: (§1)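 MTT assay on F10 (murine melanoma), HeLa, A549, MCF-7 and 293T (human renal epithelium) cells. IC50 given as mean ± SD of three independent experiments.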

MCF7 = assay: Antiproliferative activity against human MCF7 cells incubated for 48 hrs by MTT assay; type: functional, cell-based; conditions: MCF7, 48 h; method in brief: as §1
[1] = target: T1, Prostaglandin G/H synthase 2 (Homo sapiens, UniProt P35354); assay: Inhibition of COX2 (unknown origin) using arachidonic acid as substrate incubated for 10 mins by Ellman's reagent based COX-1/COX-2 ELISA assay
T1 sequence (P35354 whole entry): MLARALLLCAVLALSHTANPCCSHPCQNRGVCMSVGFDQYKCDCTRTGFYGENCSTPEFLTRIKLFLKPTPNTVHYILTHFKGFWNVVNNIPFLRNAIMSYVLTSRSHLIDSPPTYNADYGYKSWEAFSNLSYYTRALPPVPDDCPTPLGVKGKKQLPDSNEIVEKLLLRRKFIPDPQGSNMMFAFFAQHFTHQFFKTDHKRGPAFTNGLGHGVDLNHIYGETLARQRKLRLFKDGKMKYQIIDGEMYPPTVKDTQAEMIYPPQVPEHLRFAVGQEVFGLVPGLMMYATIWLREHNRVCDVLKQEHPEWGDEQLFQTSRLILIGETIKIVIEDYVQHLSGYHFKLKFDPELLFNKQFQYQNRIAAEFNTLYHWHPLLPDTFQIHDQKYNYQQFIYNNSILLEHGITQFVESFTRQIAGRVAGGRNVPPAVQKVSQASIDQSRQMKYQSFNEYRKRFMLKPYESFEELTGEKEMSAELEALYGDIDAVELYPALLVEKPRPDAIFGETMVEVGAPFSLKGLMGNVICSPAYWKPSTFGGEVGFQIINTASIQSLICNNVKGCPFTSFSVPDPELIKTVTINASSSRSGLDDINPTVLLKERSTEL

[2] = target: Prostaglandin G/H synthase 1 (Homo sapiens, UniProt P23219); assay: Inhibition of COX1 (unknown origin) using arachidonic acid as substrate incubated for 10 mins by Ellman's reagent based COX-1/COX-2 ELISA assay
B16-F10 [3] = assay: Induction of apoptosis in mouse B16F10 cells assessed as early apoptosis cells at 3.125 uM incubated for 48 hrs by Annexin-V-FITC/propidium iodide staining-based flow cytometric analysis (reference value: 2.93%); type: functional
Method in brief: (§2)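 F10 cells were exposed to 0, 3.125, 6.25, 12.5 or 25 µM for 48 h. Cells were stained with Annexin V/PI and read by flow cytometry. Data are mean ± SD of three independent experiments.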

B16-F10 [4] = assay: Induction of apoptosis in mouse B16F10 cells assessed as late apoptosis cells at 3.125 uM incubated for 48 hrs by Annexin-V-FITC/propidium iodide staining-based flow cytometric analysis (reference value: 2.88%); type: functional; method in brief: as §2
B16-F10 [5] = assay: Induction of apoptosis in mouse B16F10 cells assessed as necrosis cells at 3.125 uM incubated for 48 hrs by Annexin-V-FITC/propidium iodide staining-based flow cytometric analysis (reference value: 0.186%); type: functional; method in brief: as §2
B16-F10 [6] = assay: Induction of apoptosis in mouse B16F10 cells assessed as early apoptosis cells at 6.25 uM incubated for 48 hrs by Annexin-V-FITC/propidium iodide staining-based flow cytometric analysis (reference value: 2.93%); type: functional; method in brief: as §2
B16-F10 [7] = assay: Induction of apoptosis in mouse B16F10 cells assessed as late apoptosis cells at 6.25 uM incubated for 48 hrs by Annexin-V-FITC/propidium iodide staining-based flow cytometric analysis (reference value: 2.88%); type: functional; method in brief: as §2
B16-F10 [8] = assay: Induction of apoptosis in mouse B16F10 cells assessed as viable cells at 12.5 uM incubated for 48 hrs by Annexin-V-FITC/propidium iodide staining-based flow cytometric analysis (reference value: 94%); type: functional; conditions: B16-F10, 48 h, read-out: Activity; method in brief: as §2
B16-F10 [9] = assay: Induction of apoptosis in mouse B16F10 cells assessed as early apoptosis cells at 12.5 uM incubated for 48 hrs by Annexin-V-FITC/propidium iodide staining-based flow cytometric analysis (reference value: 2.93%); type: functional; method in brief: as §2
B16-F10 [10] = assay: Induction of apoptosis in mouse B16F10 cells assessed as necrosis cells at 3.125 uM incubated for 48 hrs in presence of apoptosis inhibitor z-VAD-fmk by Annexin-V-FITC/propidium iodide staining-based flow cytometric analysis (reference value: 0.558%); type: functional
B16-F10 [11] = assay: Induction of apoptosis in mouse B16F10 cells assessed as early apoptosis cells at 6.25 uM incubated for 48 hrs in presence of apoptosis inhibitor z-VAD-fmk by Annexin-V-FITC/propidium iodide staining-based flow cytometric analysis (reference value: 3.83%); type: functional
B16-F10 [12] = assay: Induction of apoptosis in mouse B16F10 cells assessed as necrosis cells at 6.25 uM incubated for 48 hrs in presence of apoptosis inhibitor z-VAD-fmk by Annexin-V-FITC/propidium iodide staining-based flow cytometric analysis (reference value: 0.558%); type: functional
B16-F10 [13] = assay: Induction of apoptosis in mouse B16F10 cells assessed as viable cells at 12.5 uM incubated for 48 hrs in presence of apoptosis inhibitor z-VAD-fmk by Annexin-V-FITC/propidium iodide staining-based flow cytometric analysis (reference value: 92.5%); type: functional; conditions: B16-F10, 48 h, read-out: Activity
B16-F10 [14] = assay: Induction of apoptosis in mouse B16F10 cells assessed as late apoptosis cells at 12.5 uM incubated for 48 hrs in presence of apoptosis inhibitor z-VAD-fmk by Annexin-V-FITC/propidium iodide staining-based flow cytometric analysis (reference value: 3.13%); type: functional
B16-F10 [15] = assay: Induction of apoptosis in mouse B16F10 cells assessed as necrosis cells at 12.5 uM incubated for 48 hrs in presence of apoptosis inhibitor z-VAD-fmk by Annexin-V-FITC/propidium iodide staining-based flow cytometric analysis (reference value: 0.558%); type: functional
B16-F10 [16] = assay: Induction of apoptosis in mouse B16F10 cells assessed as early apoptosis cells at 25 uM incubated for 48 hrs in presence of apoptosis inhibitor z-VAD-fmk by Annexin-V-FITC/propidium iodide staining-based flow cytometric analysis (reference value: 3.83%); type: functional
B16-F10 [17] = assay: Induction of cell cycle arrest in mouse B16F10 cells assessed as cell accumulation at G1 phase at 3.125 uM incubated for 48 hrs by propidium iodide staining-based flow cytometric analysis (reference value: 59.73%); type: functional
B16-F10 [18] = assay: Induction of cell cycle arrest in mouse B16F10 cells assessed as cell accumulation at G2 phase at 3.125 uM incubated for 48 hrs by propidium iodide staining-based flow cytometric analysis (reference value: 22.43%); type: functional
B16-F10 [19] = assay: Induction of cell cycle arrest in mouse B16F10 cells assessed as cell accumulation at S phase at 6.25 uM incubated for 48 hrs by propidium iodide staining-based flow cytometric analysis (reference value: 14.16%); type: functional
B16-F10 [20] = assay: Induction of cell cycle arrest in mouse B16F10 cells assessed as cell accumulation at G1 phase at 25 uM incubated for 48 hrs by propidium iodide staining-based flow cytometric analysis (reference value: 59.73%); type: functional
B16-F10 [21] = assay: Induction of cell cycle arrest in mouse B16F10 cells assessed as increase in cell accumulation at G2 phase at incubated for 48 hrs by propidium iodide staining-based flow cytometric analysis; type: functional

Sequence of Prostaglandin G/H synthase 1 (P23219 whole entry): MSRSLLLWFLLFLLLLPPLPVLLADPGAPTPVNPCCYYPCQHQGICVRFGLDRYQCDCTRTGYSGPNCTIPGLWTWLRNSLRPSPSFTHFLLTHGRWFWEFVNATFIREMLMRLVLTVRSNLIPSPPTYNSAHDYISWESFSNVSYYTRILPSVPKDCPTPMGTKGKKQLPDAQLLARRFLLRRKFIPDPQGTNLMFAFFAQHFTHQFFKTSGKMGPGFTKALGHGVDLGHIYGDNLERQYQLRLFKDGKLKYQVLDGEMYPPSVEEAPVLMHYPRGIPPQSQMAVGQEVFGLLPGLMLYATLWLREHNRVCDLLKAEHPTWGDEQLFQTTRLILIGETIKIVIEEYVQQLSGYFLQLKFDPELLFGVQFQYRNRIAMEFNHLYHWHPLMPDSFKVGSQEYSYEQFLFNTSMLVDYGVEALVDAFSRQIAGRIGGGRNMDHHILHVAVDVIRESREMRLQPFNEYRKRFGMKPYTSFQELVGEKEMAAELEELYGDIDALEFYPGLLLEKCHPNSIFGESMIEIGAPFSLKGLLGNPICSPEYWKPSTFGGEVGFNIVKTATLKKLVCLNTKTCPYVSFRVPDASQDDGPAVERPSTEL

IC50 (HeLa): 8.08 µM | IC50 (MCF7): 7.65 µM | IC50 [1]: 0.17 µM | IC50 [2]: 32.1 µM
SMILES: NS(=O)(=O)c1ccc(-n2nc(C(=O)NCCCN3CCOCC3)cc2-c2ccc(C(F)(F)F)cc2)cc1
Activity (B16-F10 [3]): 7.97% | Activity (B16-F10 [4]): 4.9% | Activity (B16-F10 [5]): 0.597% | Activity (B16-F10 [6]): 14.5% | Activity (B16-F10 [7]): 7.9% | viability at 12.5 µM (B16-F10 [8]): 73.7% | Activity (B16-F10 [9]): 20.5% | Activity (B16-F10 [10]): 0.23% | Activity (B16-F10 [11]): 5.74% | Activity (B16-F10 [12]): 0.155% | viability at 12.5 µM (B16-F10 [13]): 84% | Activity (B16-F10 [14]): 9.78% | Activity (B16-F10 [15]): 0.105% | Activity (B16-F10 [16]): 11.3% | Activity (B16-F10 [17]): 55.36% | Activity (B16-F10 [18]): 28.69% | Activity (B16-F10 [19]): 15.23% | Activity (B16-F10 [20]): 50.93% | Activity (B16-F10 [21]): Dose-dependent effect
